The subject of test [1] is MDA-MB-468 breast cancer cells. Put plainly: γ-H2AX staining, detection of DNA damage. The format is cell-based, human. To be noted: MDA-MB-468, 50 μM. The method in brief:
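MDA-MB-468 cells treated with test compound, then immunocytochemically stained for γ-H2AX, with untreated cells as control. DNA damage imaged as red fluorescence, and red fluorescence intensity quantified.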

For test [2], the system named is MDA-MB-468 breast cancer cells. Description: JC-1 staining, mitochondrial membrane potential by flow cytometry. The format is cell-based, human. The following applies: MDA-MB-468, positive control, 5μM CCCP.
A further test relates to ct-DNA. To be noted: obtained from the literature; cited from earlier work.
The test system of a further test is calf-thymus DNA (ct-DNA). To be noted: classical DNA intercalator, comparison value; cited from earlier work.

Data on 3 compounds can be found in paper PMC10077533 (ACS Omega, 2023).

Each structure is given as a SMILES string.

Turning to `N.N.[Cl][Pt][Cl]` [cisplatin], the “γH2AX (phosphorylated histone) staining” value in test [1] is given as “DNA damage”.

Turning to `N#CC(C#N)=NNc1cccc(Cl)c1` [CCCP, carbonyl cyanide m-chlorophenylhydrazone], in test [2], the “cells with damaged mitochondria (JC-1 monomers)” value is listed as 76.98% and the “cells with healthy mitochondria (red + green fluorescing JC-1 aggregates)” value is recorded as 22.08%. As for `CC[n+]1c(-c2ccccc2)c2cc(N)ccc2c2ccc(N)cc21` [EtBr, ethidium bromide], in the test on ct-DNA, the “KEtBr, EtBr binding constant” value is 1.0 × 10^7 M^–1. In addition, in the test on calf-thymus DNA (ct-DNA), the “Kb value of EtBr (KEtBr)” value was 7 × 10^5 M^–1.
